Common to all, as to format: functional, organism-based
One assay has as its system Aspergillus flavus. As to the kind of experiment: Antifungal activity against Aspergillus flavus CGMCC 3.0951 after 48 hrs by Alamar blue assay. The settings on record: CGMCC 3.0951, 48 h. Background: Resazurin is reduced to fluorescent resorufin, in cell work by metabolically active cells.
The subject of the next assay is Pyricularia oryzae. As to the kind of experiment: Antifungal activity against Pyricularia oryzae CGMCC 3.3283 after 48 hrs by Alamar blue assay. As to conditions: CGMCC 3.3283, 48 h. The procedure, abridged:
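Broth microdilution per NCCLS recommendations, in triplicate. Strain grown on PDA, then in broth at 28 °C for 48 h. Final suspension 10^4 hyphae/mL in PDB. Samples from 4 mg/mL DMSO stock, serially diluted. Alamar blue added as indicator; incubated 28 °C for 48 h. Fluorescence read at Ex/Em 544/590 nm. Inhibition plotted against concentration to give IC50.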

The next assay has as its system Microdochium nivale. As to the kind of experiment: Antifungal activity against Fusarium nivale CGMCC 3.4600 after 48 hrs by Alamar blue assay. As to conditions: CGMCC 3.4600, 48 h. The procedure, abridged: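 Plant-pathogen broth microdilution per NCCLS, in triplicate. F. nivale was grown on PDA, then in broth at 28 °C for 48 h, and suspended at 10^4 hyphae/mL in PDB. Serial dilutions were made from a 4 mg/mL DMSO stock. Alamar blue was the indicator and carbendazim the positive control. After incubation at 28 °C for 48 h, fluorescence was read at 544/590 nm, and IC50 was derived from the inhibition-concentration plot.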

A word on the IC50: it is the concentration that inhibits the measured activity by half.

In the assay with Aspergillus flavus, `C[C@@H]1[C@H](O)[C@@H](C)/C=C/C=C/C=C/C=C/C=C/C=C/C=C/[C@H](O[C@@H]2O[C@H](C)[C@@H](O)[C@H](N)[C@@H]2O)C[C@@H]2O[C@](O)(C[C@@H](O)C[C@@H](O)[C@H](O)CC[C@@H](O)C[C@@H](O)CC(=O)O[C@H]1C)C[C@H](O)[C@H]2C(=O)O` [AMPHOTERICIN B] registered an IC50 of 3.3 µM.
For `COC(=O)Nc1nc2ccccc2[nH]1` [CARBENDAZIM], the results for the IC50 in the assay with Pyricularia oryzae and in the assay with Microdochium nivale were 5 µM and 2.6 µM, respectively.
Consider `C[C@@H]1CC(=O)c2c(coc2-c2c(O)cccc2O)[C@@H]1O` [LEPTOSPHAERIN A], for which the IC50 in the assay with Aspergillus flavus, in the assay on Pyricularia oryzae and in the assay with Microdochium nivale was above 150 µM in each case.
On to `C[C@@H]1CC(=O)c2c(coc2-c2c(O)cccc2O)[C@H]1O` [LEPTOSPHAERIN B], for which the half-maximal inhibitory concentration (IC50) in the assay on Aspergillus flavus, with Pyricularia oryzae and with Microdochium nivale was above 150 µM each time.
On to `CC1=C[C@H](O)[C@@]2(Oc3cccc(O)c3C2=O)[C@H](C)C1=O` [LEPTOSPHAERIN C], for which the concentration for half-maximal inhibition (IC50) in the assay with Aspergillus flavus turned out to be 81.4 µM; in the assay with Pyricularia oryzae it was 80.3 µM; in the assay with Microdochium nivale, 144 µM.
As for `Cc1cc(O)c2c(c1O)COc1cccc(O)c1C2=O` [LEPTOSPHAERIN D], the IC50 in the assay on Aspergillus flavus is above 150 µM; in the assay on Pyricularia oryzae, 18.1 µM; in the assay with Microdochium nivale, 12.5 µM.
Consider `Cc1cc(CO)c2c(=O)c3c(O)cc(O)cc3oc2c1` [LEPTOSPHAERIN E], for which the concentration for half-maximal inhibition (IC50) in the assay with Aspergillus flavus, in the assay with Pyricularia oryzae and in the assay on Microdochium nivale was above 150 µM each time.
On to `C[C@@H]1C[C@H](O)[C@H]2C(=O)c3c(O)cccc3O[C@]2(C)[C@H]1O` [LEPTOSPHAERIN F], for which the IC50 with Aspergillus flavus, in the assay with Pyricularia oryzae and in the assay with Microdochium nivale was above 150 µM each time.
For the compound `C[C@@H]1CC(O)=C2C(=O)c3c(O)cccc3O[C@]2(C)[C@H]1O` [LEPTOSPHAERIN G], the concentration for half-maximal inhibition (IC50) in the assay with Aspergillus flavus was 14.8 µM; in the assay with Pyricularia oryzae, above 150 µM; in the assay on Microdochium nivale, above 150 µM.

Source of the values: ChEMBL document CHEMBL1157754, “Polyketides from the ascomycete fungus Leptosphaeria sp” (J Nat Prod, 2010).
